pIC50, pKi: −log10 of the molar value.
What was measured:
[1] = Inhibition of human intestinal carboxylesterase using o-nitrophenyl acetate as substrate
Method in brief: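 Recombinant hiCE secreted from baculovirus-infected Spodoptera frugiperda cells and purified from serum-free medium. Activity measured spectrophotometrically with o-nitrophenyl acetate as substrate. Routinely at least 8 inhibitor concentrations tested, and Ki derived.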

Acetylcholinesterase [2] = molecular target: T1, Acetylcholinesterase (Homo sapiens, UniProt P22303); assay: Inhibition of human AChE at 10 uM using acetylthiocholine as substrate relative to control
T1 sequence (P22303 whole entry): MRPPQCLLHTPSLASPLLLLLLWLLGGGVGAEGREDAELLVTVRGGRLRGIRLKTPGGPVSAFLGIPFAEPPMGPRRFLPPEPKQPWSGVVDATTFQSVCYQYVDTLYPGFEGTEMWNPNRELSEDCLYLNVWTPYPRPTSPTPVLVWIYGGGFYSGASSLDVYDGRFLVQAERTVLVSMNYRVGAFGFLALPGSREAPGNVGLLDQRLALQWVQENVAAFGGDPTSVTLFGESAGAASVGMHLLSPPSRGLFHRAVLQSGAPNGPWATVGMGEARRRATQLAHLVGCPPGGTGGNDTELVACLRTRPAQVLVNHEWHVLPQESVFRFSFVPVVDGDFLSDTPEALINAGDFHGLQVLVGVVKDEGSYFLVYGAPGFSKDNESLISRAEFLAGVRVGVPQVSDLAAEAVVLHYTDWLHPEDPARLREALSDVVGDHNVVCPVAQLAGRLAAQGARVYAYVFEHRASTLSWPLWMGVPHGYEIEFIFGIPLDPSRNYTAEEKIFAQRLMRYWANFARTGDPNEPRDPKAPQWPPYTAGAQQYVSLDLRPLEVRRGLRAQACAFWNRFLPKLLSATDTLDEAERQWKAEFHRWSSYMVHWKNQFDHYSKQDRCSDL

Cholinesterase [3] = molecular target: T2, Cholinesterase (Homo sapiens, UniProt P06276); assay: Inhibition of human BuChE at 10 uM using butyrylhiocholine as substrate relative to control
T2 sequence (P06276 whole entry): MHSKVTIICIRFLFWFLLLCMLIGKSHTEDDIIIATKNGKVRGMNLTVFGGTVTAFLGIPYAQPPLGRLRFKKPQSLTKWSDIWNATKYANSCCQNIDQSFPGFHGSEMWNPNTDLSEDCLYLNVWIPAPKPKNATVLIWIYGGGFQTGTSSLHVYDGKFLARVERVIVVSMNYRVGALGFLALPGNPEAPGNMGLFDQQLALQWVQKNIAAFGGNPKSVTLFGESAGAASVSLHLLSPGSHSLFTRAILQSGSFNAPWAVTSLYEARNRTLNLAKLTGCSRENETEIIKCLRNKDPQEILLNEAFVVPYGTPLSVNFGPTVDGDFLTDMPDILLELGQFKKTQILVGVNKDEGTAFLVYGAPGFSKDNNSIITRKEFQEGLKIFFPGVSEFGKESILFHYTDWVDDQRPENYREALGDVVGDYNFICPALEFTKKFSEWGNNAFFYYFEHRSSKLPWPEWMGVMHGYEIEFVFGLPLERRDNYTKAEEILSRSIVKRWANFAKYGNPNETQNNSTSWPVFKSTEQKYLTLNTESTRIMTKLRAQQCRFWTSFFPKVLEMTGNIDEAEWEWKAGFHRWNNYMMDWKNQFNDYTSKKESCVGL

[4] = Irreversible inhibition of human intestinal carboxylesterase assessed as residual activity preincubated with enzyme followed by compound dilution measured after 18 hrs using o-NPA as substrate relative to control
Method in brief: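 Purified recombinant hiCE pre-incubated with inhibitor, then extensively diluted and passed through size-exclusion filtration to remove free compound. Recovered protein assayed for residual esterase activity with o-NPA. Benzil (reversible inhibitor) and DMSO (solvent) served as controls.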

Acetylcholinesterase [5] = molecular target: T1, Acetylcholinesterase; assay: Inhibition of human AChE using acetylthiocholine as substrate
carboxylesterase 1 (CE1) [6] = molecular target: T3, carboxylesterase 1 (CE1) (Homo sapiens, UniProt P23141); assay: Irreversible inhibition of human CE1 assessed as residual activity preincubated with enzyme followed by compound dilution measured after 18 hrs using o-NPA as substrate relative to control; conditions: probe o-NPA, read-out: Activity
T3 sequence (P23141 whole entry): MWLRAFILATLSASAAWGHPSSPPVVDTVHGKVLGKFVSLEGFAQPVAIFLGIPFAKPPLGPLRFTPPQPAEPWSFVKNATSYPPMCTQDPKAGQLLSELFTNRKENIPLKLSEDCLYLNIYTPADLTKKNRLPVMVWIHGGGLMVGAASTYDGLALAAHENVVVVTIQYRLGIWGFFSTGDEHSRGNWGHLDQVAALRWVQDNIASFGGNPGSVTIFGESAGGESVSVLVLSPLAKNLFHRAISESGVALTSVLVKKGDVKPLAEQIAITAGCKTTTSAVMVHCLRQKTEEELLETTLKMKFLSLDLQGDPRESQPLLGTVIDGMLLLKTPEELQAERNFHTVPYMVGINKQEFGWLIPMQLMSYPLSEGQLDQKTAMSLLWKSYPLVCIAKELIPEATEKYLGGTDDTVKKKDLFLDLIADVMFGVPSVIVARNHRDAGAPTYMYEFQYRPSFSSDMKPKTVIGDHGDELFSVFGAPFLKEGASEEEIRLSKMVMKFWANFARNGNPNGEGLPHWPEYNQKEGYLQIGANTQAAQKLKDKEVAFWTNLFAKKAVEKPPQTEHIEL

carboxylesterase 1 (CE1) [7] = molecular target: T3, carboxylesterase 1 (CE1); assay: Inhibition of human CE1 expressed in human U373MG cells assessed as reduction in enzyme-mediated oseltamivir hydrolysis by measuring oseltamivir carboxylate level at 10 uM preincubated for 10 mins followed by oseltamivir addition measured after 30 mins by UPLC-MS analysis relative to control; assay type: cell-based; design: scale not given: the % may be the effect or the level left; conditions: U373MG cells that express human CE1, probe oseltamivir, read-out: Activity
Method in brief: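 U373MG glioblastoma cells engineered to express hCE1 (~10^6 per well) were pre-incubated 10 min with 10μM inhibitor, then oseltamivir was added (20μM final) for 30 min. Media were harvested, mixed with an equal volume of acetonitrile and centrifuged. Oseltamivir carboxylate was measured by UPLC (C18, water:acetonitrile gradient) with MS detection, as percent of DMSO-treated cells. Benzil was the positive control; duplicate points.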

Cholinesterase [8] = molecular target: T2, Cholinesterase; assay: Inhibition of human BuChE using butyrylhiocholine as substrate
carboxylesterase 1 (CE1) [9] = molecular target: T3, carboxylesterase 1 (CE1); assay: Inhibition of human CE1 expressed in human U373MG cells assessed as reduction in enzyme-mediated oseltamivir hydrolysis at 10 uM preincubated for 10 mins followed by oseltamivir addition measured after 30 mins by UPLC-MS analysis relative to control; assay type: cell-based; conditions: U373MG cells that express human CE1, probe oseltamivir
Method in brief: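 U373MG glioblastoma cells expressing hCE1 (~10^6 per well) pretreated 10 min with 10μM inhibitor, then given oseltamivir (20μM final). After 30 min, media harvested, mixed with an equal volume of acetonitrile and centrifuged. Oseltamivir carboxylate quantified by UPLC (C18, water:acetonitrile gradient) with MS detection. Expressed as percent of DMSO-treated cells. Benzil used as positive control; duplicate points.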

Liver carboxylesterase 1 [10] = molecular target: T4, Liver carboxylesterase 1 (Homo sapiens, UniProt P23141); assay: Binding affinity to serine residue of human CE1 assessed as adduct formation at 10 uM by mass spectrum analysis
T4 sequence (P23141 whole entry): T3 sequence (P23141 whole entry)
Method in brief: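 hCE1 purified from serum-free medium of baculovirus-infected Spodoptera frugiperda cells, incubated with 10μM inhibitor. Unbound compound removed by dilution and repeated size-exclusion spin chromatography. Intact mass by ESI positive-mode MS (600–2800 m/z) in 3:2 water-acetonitrile with 0.1% formic acid, 2 min acquisition. Spectra deconvoluted, and adduct read as mass shift versus DMSO-treated protein.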

Liver carboxylesterase 1 [11] = molecular target: T4, Liver carboxylesterase 1; assay: Inhibition of human CE1 using o-NPA as substrate
Method in brief: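 Recombinant human CE1 was purified from serum-free media of baculovirus-infected Spodoptera frugiperda cells secreting the enzyme. Activity was read spectrophotometrically with o-nitrophenyl acetate as substrate. At least 8 inhibitor concentrations were used and Ki was derived from them.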

Row | Compound | pKi [1] | inhibition (Acetylcholinesterase [2]) | inhibition (Cholinesterase [3]) | Activity [4] | pIC50 (Acetylcholinesterase [5]) | activity at 18 h (carboxylesterase 1 (CE1) [6]) | activity at 0.5 h, 10 µM (carboxylesterase 1 (CE1) [7]) | pIC50 (Cholinesterase [8]) | inhibition at 0.5 h, 10 µM (carboxylesterase 1 (CE1) [9]) | Activity (Liver carboxylesterase 1 [10]) | pKi (Liver carboxylesterase 1 [11])
1 | C[C@H]1COc2c1c(=O)oc(=O)c1c3c(ccc21)C(C)(C)CCC3 | 9.12 | 68% | 69% | 1 to 9% | 5.49 | 3 to 16% | 10% | 5.55 | > 70% | – | –
2 | Cc1coc2c1c(=O)oc(=O)c1c3c(ccc12)C(C)(C)CCC3 | 8.85 | 65% | 38% | 0.1 to 40% | 5.48 | 6 to 10% | 27% | 5.10 | > 70% | Active | –
3 | Cc1cccc2c1ccc1c3occ(C)c3c(=O)oc(=O)c21 | 9.09 | 47% | 32% | 4% | < 5.00 | 54% | 12% | < 5.00 | > 70% | – | 8.62
4 | O=C(C(=O)c1ccccc1)c1ccccc1 [BENZIL] | – | – | – | 98% | – | 85% | 5% | – | – | – | –
5 | O=S(=O)(F)Cc1ccccc1 [PHENYLMETHYLSULFONYLFLUORIDE] | – | – | – | – | – | – | – | – | – | Active | –
6 | Cc1cccc2c1ccc1c3c(c(=O)oc(=O)c12)[C@@H](C)CO3 | 9.21 | 66% | 61% | 18% | 4.99 | 9% | 1% | 5.11 | 99% | Active | 8.44
